# From PubChem
# An excerpt weighted towards active compounds, which were near 3% of everything screened.
# T cruzi inh – blocks replication of Trypanosoma cruzi; inhibition, % (test concentration not listed); T. cruzi beta-gal in NIH3T3, luminescence, 90 h; actives 1.4% (n = 300,000); AID 1885;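 active = mean inhibition across valid replicates above about 55%, limit read from the data; inconclusive = mean below that limit but half or more replicates reach it; inactive = mean below it, under half of replicates reach it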;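 also: signal also drops with host cell toxicity which is not excluded here; 0% = plate median of DMSO wells and 100% = zero luminescence signal; higher percent means less beta-gal luminescence so fewer parasites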
#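 Read-out: Parasite load inhibition, % | Test system: Mouse NIH/3T3 fibroblasts infected with β-gal-expressing T. cruzi Tulahuen C4 | Amount: 5,000 cells/well | Medium: DMEM, 2% fetal bovine serum | Signal: GalScreen β-gal luminescence, detergent lysis, 60 min | Timing: 3 h attach, ≥90 h co-culture | Also added: Tulahuen C4 trypomastigotes, 5000/well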
# PvdQ acylase – blocks Pseudomonas aeruginosa PvdQ acylase activity; purified PvdQ acylase, fluorescence plate reader; inhibition, % at 10 µM; actives 0.063% (n = 340,000); in the data active = inhibition above about 30%, passing the limit was not always enough; inconclusive = no clear call, values can overlap the other calls;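 also: 0% = vehicle neutral wells and 100% = reference inhibitor wells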
# HSF1 activator – increases HSF-1 driven luciferase reporter signal; NIH3T3-HGL HSF-1 luciferase reporter, MG132, 8 h; 100% = twice DMSO control signal; activation, % at 9 µM; actives 1.7% (n = 300,000); AID 504408;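 active = mean replicate activation of at least 50% with a set share of replicates each reaching 50%; inconclusive = only one of those two conditions met; inactive = mean below 50% and too few replicates reaching it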;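 also: 0% = median of the neutral control wells and 100% = twice that signal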
# N-glyco inh – N-linked glycosylation inhibition; D54 ERlucT glycosylation luciferase reporter, 24 h; percent of 100 nM tunicamycin response; reporter increase, % at 12.5 µM; actives 0.23% (n = 360,000); AID 588692;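 active = mean luciferase reporter signal, scaled so untreated is 0 and the glycosylation-blocking control 100, at or above a set limit in every replicate; inconclusive = mean reaches the limit but not every replicate does; inactive = mean below the limit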;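 also: luciferase carries N-glycosylation sites so blocking glycosylation raises the light; 0% = median of neutral control wells and 100% = median of 100 nM tunicamycin wells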
# PfHsp90 yeast 2 – reduces growth (ATP signal) of yeast expressing P. falciparum Hsp90; S. cerevisiae expressing PfHsp90, BacTiter-Glo ATP, 48 h; yeast lacking PDR1 and PDR3 efflux regulators; inhibition, % at 9.4 µM; actives 0.32% (n = 310,000); AID 504621;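 active = every replicate shows inhibition above about 80%, whatever the replicate mean, limit read from the data; inconclusive = mean inhibition reaches the set limit but some replicate falls short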;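 also: 0% = DMSO neutral controls and 100% = 20 µM radicicol positive controls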
# CaV13 ICDI inh – Disruptors of the CACNA1D IQ motif to Ca2+-dependent inactivation inhibitor domain association, primary screening, Förster resonance energy transfer in intact living … | AID 743397 | HEK cells, CFP/YFP FRET ICDI-IQ, plate reader, 10 min; percent FRET-ratio fall versus neutral wells | inhibition, % at 12.3 µM | actives 0.098% (n = 340,000);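 active = mean replicate inhibition of at least 30% and at least 1% of replicates passing that level; inconclusive = only one of the two criteria is met; inactive = neither criterion is met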;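 also: 0% = median of the neutral control wells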
# The depositor's hits bear a star; ? = inconclusive; . = no result shown.
SMILES,T cruzi inh,PvdQ acylase,HSF1 activator,N-glyco inh,PfHsp90 yeast 2,CaV13 ICDI inh
CN(C)C(=S)SSC(=S)N(C)C,25,-2,13,6,108*,-5
Cc1cc(C)c(C)c(C(O)(C(=O)O)c2ccccc2)c1 (centres undefined),.,.,.,0,.,-5
COc1ccc(CNCCc2c(C)[nH]c3ccc(OC(F)(F)F)cc23)c(OC)c1,59*,-17,3,-4,20,-4
C=CCn1c(O)c(C(C)=Nc2ccc3c(c2)CCC3)c(=O)[nH]c1=O,10,-2,21,0,-14,-5
C[C@@H]1CNCCN1c1ccc(N2CC[C@H](O)C2)c(C#N)c1,.,.,.,.,.,-6
CC(=O)NCC1=C(c2ccc(S(C)(=O)=O)cc2)C[C@@H]2CC[C@H]1N2CCOc1ccccc1,.,.,.,.,.,-5
Cc1ccc(OC(=O)N(C)C[C@@H]2OCc3ccccc3-c3c(n(C)c4ccccc34)C(=O)N([C@H](C)CO)C[C@H]2C)cc1,.,.,.,.,.,-6
CN(C)C(=O)Oc1ccc2c(c1)O/C(=C\c1cccc(Cl)c1)C2=O,5,1,35,0,-4,-2
